According to ChEMBL document CHEMBL1138266, “Design, synthesis, and biological evaluation of a 1alpha,25-dihydroxy-19-norvitamin D3 analogue with a frozen A-ring conformation” (J Med Chem, 2007):
The source made the active and inactive calls. No cut-off for these calls is given here.

Legend:
Mus musculus [1] = assay: Increase in serum calcium in vitamin D deficient CD1 mouse at 5.4 […], ip after 24 hrs; type: functional, organism-based
In short: (§1)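 Female CD-1 mice, 6 weeks old on arrival, were fed a purified vitamin D-deficient diet for 17 weeks (n=3/group). They got a single intraperitoneal injection in 95:5 propylene glycol/ethanol vehicle. Blood was drawn predose and at multiple later times. Serum was diluted in 0.1% lanthanum chloride and calcium read by atomic absorption, reported as change from baseline.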

Mus musculus [2] = assay: Increase in serum calcium in vitamin D deficient CD1 mouse at 181.5 […], ip after 24 hrs; type: functional, organism-based; in short: as §1
Vitamin D3 receptor [3] = target: T1, Vitamin D3 receptor (Rattus norvegicus, UniProt P13053); assay: Displacement of 1-alpha,25-dihydroxyvitamin from rat recombinant VDR
T1 sequence (P13053 whole entry): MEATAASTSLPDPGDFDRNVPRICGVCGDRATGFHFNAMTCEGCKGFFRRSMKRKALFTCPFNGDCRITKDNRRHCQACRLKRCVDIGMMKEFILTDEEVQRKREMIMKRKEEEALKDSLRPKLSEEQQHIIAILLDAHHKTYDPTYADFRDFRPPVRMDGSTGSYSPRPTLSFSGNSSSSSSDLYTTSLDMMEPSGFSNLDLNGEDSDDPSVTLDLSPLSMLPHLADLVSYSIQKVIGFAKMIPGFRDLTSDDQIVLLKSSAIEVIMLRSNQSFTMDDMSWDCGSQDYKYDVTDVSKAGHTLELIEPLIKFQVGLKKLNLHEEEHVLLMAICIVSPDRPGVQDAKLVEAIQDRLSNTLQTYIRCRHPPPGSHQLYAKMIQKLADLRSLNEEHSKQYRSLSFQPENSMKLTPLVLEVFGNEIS
In short: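 Competitive binding against radiolabeled 1α,25-(OH)2D3 at 1 nM. Run in duplicate on two separate occasions.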

HL-60 [4] = assay: Induction of differention of human HL60 cells into monocytes by NBT reduction assay; type: functional, cell-based
HL-60 [5] = assay: Ratio of ED50 for drug to 1-alpha,25-dihydroxyvitamin for HL60 cells differentiation by NBT reduction assay; type: functional, Homo sapiens
In short: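 Human HL-60 promyelocytes induced toward monocytic differentiation; maturation scored as percentage of cells reducing nitro blue tetrazolium. […] Experiment repeated in duplicate two times.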

Vitamin D3 receptor [6] = target: T1, Vitamin D3 receptor; assay: (§2) Activity at VDR in rat osteosarcoma cells assessed as 24-hydroxylase transcription by reporter gene assay; type: cell-based
In short: (§3)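 Rat osteosarcoma cells stably carrying a 24-hydroxylase gene reporter plasmid, read as luciferase activity.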

[7] = target: T2, Vitamin D3 receptor (Rattus norvegicus) (UniProt P13053); assay: as §2; type: cell-based; in short: as §3
T2 sequence (whole entry): T1 sequence (P13053 whole entry)

Mus musculus [8] = assay: Increase in serum calcium in vitamin D sufficient CD1 mouse at 50 ug/kg, ip; type: functional, organism-based
In short: (§4)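 Female CD-1 mice, 6-7 weeks old, were group-housed on a purified diet with 0.47% calcium and acclimated 5-7 days. Each got a single dose (n=5-6/group). Serum calcium was measured by atomic absorption after 0.1% lanthanum chloride dilution. Analysis was one-way ANOVA with pairwise comparisons.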

Mus musculus [9] = assay: Increase in serum calcium in vitamin D sufficient CD1 mouse at 150 ug/kg, ip; type: functional, organism-based; in short: as §4
Mus musculus [10] = assay: Increase in serum calcium in vitamin D sufficient CD1 mouse at 33.3 ug/kg, ip; type: functional, organism-based; in short: as §4
Mus musculus [11] = assay: Increase in serum calcium in vitamin D sufficient CD1 mouse at 33.3 ug/kg, po; type: functional, organism-based; in short: as §4
Mus musculus [12] = assay: Increase in serum calcium in vitamin D sufficient CD1 mouse at 150 ug/kg, po; type: functional, organism-based; in short: as §4

| Compound | Activity (Mus musculus [1]) | Activity (Mus musculus [2]) | Ki (Vitamin D3 receptor [3]) [nM] | EC50 (HL-60 [4]) [nM] | Ratio ED50 (HL-60 [5]) | EC50 (Vitamin D3 receptor [6]) [nM] | Activity [7] | Activity (Mus musculus [8]) | Activity (Mus musculus [9]) | Activity (Mus musculus [10]) | Activity (Mus musculus [11]) | Activity (Mus musculus [12]) |
| --- | --- | --- | --- | --- | --- | --- | --- | --- | --- | --- | --- | --- |
| C=C1/C(=C\C=C2/CCC[C@]3(C)[C@@H]([C@H](C)CCCC(C)(C)O)CC[C@@H]23)C[C@@H](O)C[C@@H]1O | Active | Active |  |  |  |  |  |  |  |  |  |  |
| C[C@H](CCCC(C)(C)O)C1CC[C@H]2/C(=C/C=C3/C[C@@H](O)C4=CCCO[C@@H]4C3)CCC[C@]12C (some centres not stated) |  |  | 30 | 100 | >100 | 100 |  |  |  |  |  |  |
| C[C@H](CCCC(C)(C)O)C1CC[C@H]2/C(=C/C=C3\C[C@@H](O)C4=CCCO[C@@H]4C3)CCC[C@]12C (some centres not stated) | Active | Active | 10000 | 1000 | >1000 |  | inactive | Active | Active | Active | Active | Active |
